Results taken from article PMC10099142 (ACS Omega, 2023).
Like-named read-outs stand apart in the source and are kept apart here.

Experiments:
Assay type in all cases: cell-based
[1] = test system: human lung adenocarcinoma (A549); test: MTT assay, antiproliferative activity, A549
Method in brief: (§1)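 A549 cells are grown in DMEM and MDA-MB-231 cells in MEM, both with FBS and antibiotics, at 37 °C in humidified 5% CO2, then trypsinized. Cells are seeded at 5 × 10^3 per well and grown to confluency. They are exposed to a range of test compound concentrations for 24 h or 72 h, with 5-fluorouracil as reference. Medium is removed, MTT is added for 3 h, and formazan is dissolved in DMSO. A570 is read and percentage cell death is calculated.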

[2] = test system: human breast adenocarcinoma (MDA-MB-231); test: MTT assay, antiproliferative activity, MDA-MB-231
Method in brief: as §1

[3] = test system: 3T3-L1, a fibroblast cell line; test: Screening of toxicity in normal cell line; conditions: Mus musculus, 3T3-L1, 72 h, read-out: IC50 3T3-L1 72 h
Method in brief: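 3T3-L1 fibroblasts are kept in DMEM with 5% FBS and antibiotics at 37 °C in humidified 5% CO2. They are seeded at 5 × 10^3 per well and grown to confluency, then treated with a range of test compound concentrations. MTT is added for 3 h after removing the medium, and formazan is dissolved in DMSO. A570 is read and percentage cell death is calculated.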

IC50 ([1]; A549, 24 h, read-out: IC50 A549 24 h): 747 ± 0.13 µM
IC50 ([1]; A549, 72 h, read-out: IC50 A549 72 h): 17 ± 0.41 µM
IC50 ([2]; MDA-MB-231, 24 h, read-out: IC50 MDA-MB-231 24 h): 885 ± 0.76 µM
IC50 ([2]; MDA-MB-231, 72 h, read-out: IC50 MDA-MB-231 72 h): 29.01 ± 0.01 µM
Structure (SMILES): O=c1[nH]cc(F)c(=O)[nH]1 [5-fluorouracil]
IC50 [3]: 41.4 ± 1.05 µM
